Results of several laboratories.
Target: Serine/threonine-protein kinase TAO2 (TAOK2, Homo sapiens, UniProt Q9UL54)
Residues used in one study (Q9UL54 1-1235): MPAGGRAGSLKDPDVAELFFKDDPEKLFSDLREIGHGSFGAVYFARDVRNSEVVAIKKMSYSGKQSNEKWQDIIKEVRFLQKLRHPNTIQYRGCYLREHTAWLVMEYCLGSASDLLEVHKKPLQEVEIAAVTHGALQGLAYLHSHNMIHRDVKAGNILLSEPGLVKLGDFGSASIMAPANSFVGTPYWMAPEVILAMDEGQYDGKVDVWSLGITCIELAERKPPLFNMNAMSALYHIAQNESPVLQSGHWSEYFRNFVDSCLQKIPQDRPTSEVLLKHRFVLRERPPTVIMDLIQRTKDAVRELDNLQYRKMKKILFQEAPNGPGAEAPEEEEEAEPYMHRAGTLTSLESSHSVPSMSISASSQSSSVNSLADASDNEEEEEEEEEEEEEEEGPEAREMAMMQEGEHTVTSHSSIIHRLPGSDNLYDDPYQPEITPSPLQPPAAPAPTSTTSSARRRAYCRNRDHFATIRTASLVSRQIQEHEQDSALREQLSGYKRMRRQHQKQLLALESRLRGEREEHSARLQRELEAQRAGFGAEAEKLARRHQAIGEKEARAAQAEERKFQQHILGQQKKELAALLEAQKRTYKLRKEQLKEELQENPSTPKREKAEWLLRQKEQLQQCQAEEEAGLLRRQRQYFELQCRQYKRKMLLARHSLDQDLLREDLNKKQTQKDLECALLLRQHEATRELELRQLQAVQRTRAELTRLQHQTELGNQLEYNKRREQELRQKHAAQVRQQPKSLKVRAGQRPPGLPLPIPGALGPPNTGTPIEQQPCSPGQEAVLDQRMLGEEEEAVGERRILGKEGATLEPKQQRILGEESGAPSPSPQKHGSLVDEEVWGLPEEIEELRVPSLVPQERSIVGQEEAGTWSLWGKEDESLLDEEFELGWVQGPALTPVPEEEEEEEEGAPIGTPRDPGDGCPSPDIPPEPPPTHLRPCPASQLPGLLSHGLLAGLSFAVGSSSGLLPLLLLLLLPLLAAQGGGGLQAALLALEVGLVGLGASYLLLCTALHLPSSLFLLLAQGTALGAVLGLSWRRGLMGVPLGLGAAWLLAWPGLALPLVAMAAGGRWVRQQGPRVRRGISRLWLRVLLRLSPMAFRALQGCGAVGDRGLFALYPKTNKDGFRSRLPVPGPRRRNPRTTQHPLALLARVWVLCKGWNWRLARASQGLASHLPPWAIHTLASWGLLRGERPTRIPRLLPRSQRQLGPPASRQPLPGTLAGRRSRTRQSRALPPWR

`COc1ncc2cc3ccccc3nc2c1C#N` gave a remaining binding of 93% (cell-free assay; competition with immobilised ligand; 5 µM).
With `CN(CCCC(F)(F)F)c1nccc(-c2cnn3ncccc23)n1` the remaining binding was 100% (binding; 1 µM).
`FC(F)(F)Oc1cccc(-c2cnc3ccc(-c4ccncc4)nn23)c1` has a remaining binding of 100% (binding; competition with immobilised ligand; 5 µM).
With `CCOC(=O)c1cc2cc(-c3cc(C(=O)NCc4ccc(C(=O)O)cc4)nn3C)ccc2[nH]1` the remaining binding was 90% (cell-free assay; competition with immobilised ligand; 0.1 µM).
With `CNC(=O)[C@@H]1CC[C@@H](n2c(-c3ccc4cnccc4c3)nc3ccc(C(=O)NCc4cccc(C(N)=O)c4)cc32)C1` the remaining binding was 98% (binding; competition with immobilised ligand; 1 µM).
The remaining binding of `COc1ccc2c(c1)O[C@H](c1ccc(OC)c(OC)c1)C[C@@H]2NC(=O)C1(c2ccc3c(c2)OC(F)(F)O3)CC1` is reported as 98% (cell-free assay; competition with immobilised ligand; 1 µM).
With `N[C@@H]1CCN(c2nccc(-c3cnn4ncccc34)n2)C1` the remaining binding was 100% (binding; 1 µM).
With `Cc1cc(NC(=O)c2cccc(S(F)(F)(F)(F)F)c2)cc(-n2ccn3nc(-c4cccnc4)cc23)c1` the remaining binding was 91.3% (cell-free assay; competition with immobilised ligand; 1 µM).
For `CC1CCCN1c1nccc(-c2cnn3ncccc23)n1` (stereo not shown), the remaining binding was 100% (binding; 1 µM).
With `CC(=O)Nc1c(C(C)=O)c(=O)n(C)c2nc(-c3ccc(Cl)cc3Cl)c(-c3ccc(Cl)cc3)cc12` the remaining binding was 88% (cell-free assay; competition with immobilised ligand; 1 µM).
`CN(c1nccc(-c2cnn3ncccc23)n1)C1CC1` has a remaining binding of 100% (binding; 1 µM).
`CCc1ccccc1C(=O)Nc1n[nH]c2c(C)c(F)c(C3C(C#N)=C(C)N(C)C(C)=C3C#N)cc12` has a remaining binding of 96% (cell-free assay; competition with immobilised ligand; 1 µM).
`Cc1cnc(Nc2ccc(C(=O)N3CCC(N4CCCC4)CC3)cc2)nc1-c1cc2ccccc2s1` has a remaining binding of 29% (binding; competition with immobilised ligand; 1 µM).
`c1cncc(-c2cccc(Nc3nccc(NC4CCCCC4)n3)c2)c1` gave a remaining binding of 94% (binding; competition with immobilised ligand; 10 µM).
The remaining binding of `Cn1nc(C(=O)NCc2ccc(C(=O)O)cc2)cc1-c1ccc2[nH]ccc2c1` is reported as 82% (cell-free assay; competition with immobilised ligand; 0.1 µM).
For `C[C@H]1CCN(c2nccc(-c3cnn4ncccc34)n2)C1`, the remaining binding was 70% (binding; 1 µM).
With `C=CC(=O)N1CCC(C(=O)NCC(=O)N2CCN(c3nc(-c4cnc(N)nc4C(F)F)nc(N4CCOCC4)n3)CC2)CC1` the remaining binding was 72% (binding; competition with immobilised ligand; 1 µM).
The remaining binding of `COc1cnc(Nc2cccc(S(N)(=O)=O)c2)nc1N1CCN(c2ccccc2)C(=O)C1` is reported as 95% (binding; competition with immobilised ligand; 1 µM).
`O=C(c1ccc(Nc2nccc(-c3cc4ccccc4s3)n2)cc1)N1CCC(N2CCCC2)CC1` gave a remaining binding of 71% (binding; competition with immobilised ligand; 1 µM).
For `O=C(NCC1CCOCC1)c1n[nH]cc1NC(=O)c1c(F)cccc1F`, the remaining binding was 100% (binding; competition with immobilised ligand; 1 µM).
The remaining binding of `c1cnn2ncc(-c3ccnc(N4CCC45COC5)n3)c2c1` is reported as 71% (binding; 1 µM).
`O=C(NCCCN1CCOCC1)c1ccc(Nc2nccc(-c3cc4ccccc4s3)n2)cc1` has a remaining binding of 80% (binding; competition with immobilised ligand; 1 µM).
